Activity calls are given as the source filed them. The calls are words filed in the database; no cut-off is given here.

Data set [1] deals with T1, Bombesin receptor subtype-3 (Homo sapiens, UniProt P32247).
T1 sequence (P32247 whole entry): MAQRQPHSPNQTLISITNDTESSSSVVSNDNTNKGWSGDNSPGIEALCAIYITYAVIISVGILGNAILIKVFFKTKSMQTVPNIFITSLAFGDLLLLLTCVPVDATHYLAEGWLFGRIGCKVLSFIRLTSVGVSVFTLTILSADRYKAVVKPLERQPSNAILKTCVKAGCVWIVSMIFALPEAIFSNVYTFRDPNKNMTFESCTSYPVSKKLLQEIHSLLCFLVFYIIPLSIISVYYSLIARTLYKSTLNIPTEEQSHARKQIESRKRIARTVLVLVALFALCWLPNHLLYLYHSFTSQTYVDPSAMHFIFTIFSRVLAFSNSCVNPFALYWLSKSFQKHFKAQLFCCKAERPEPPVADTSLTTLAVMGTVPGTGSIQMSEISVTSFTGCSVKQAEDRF
Description: Displacement of [125I]-[D-Tyr6,beta-Ala11,Phe13,Nle14]bombesin from human BRS3 expressed in NFAT-CHO cells after 2 hrs by liquid scintillation counting. In kind it is cell-based. The method in brief: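 Membranes (1–4 µg protein) from NFAT-CHO cells expressing human BRS-3, incubated with 0.3 pM 125I-dY-peptide and a range of test compound concentrations in 50 mM Tris pH 7.2, 5 mM MgCl2, 0.1% BSA, 2 h at room temperature; bound/free separated by GF/c filtration with PBS washes; filter radioactivity by scintillation counting; mean of at least three runs.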

The target in data set [2] is T1, Bombesin receptor subtype-3. As to the kind of experiment: Agonistic activity at human BRS3 expressed in HEK293AEO cells by aequorin bioluminescence assay. In kind it is functional, cell-based.
In data set [3] the target is T2, Bombesin receptor subtype-3 (Homo sapiens) (UniProt P32247).
T2 sequence (whole entry): T1 sequence (P32247 whole entry)
Description: Agonistic activity at human BRS3 expressed in HEK293AEO at 10 uM cells by aequorin bioluminescence assay relative to dY peptide. In kind it is functional, cell-based.

The target of data set [4] is T3, Bombesin receptor subtype-3 (Rattus norvegicus, UniProt Q8K418).
T3 sequence (Q8K418 whole entry): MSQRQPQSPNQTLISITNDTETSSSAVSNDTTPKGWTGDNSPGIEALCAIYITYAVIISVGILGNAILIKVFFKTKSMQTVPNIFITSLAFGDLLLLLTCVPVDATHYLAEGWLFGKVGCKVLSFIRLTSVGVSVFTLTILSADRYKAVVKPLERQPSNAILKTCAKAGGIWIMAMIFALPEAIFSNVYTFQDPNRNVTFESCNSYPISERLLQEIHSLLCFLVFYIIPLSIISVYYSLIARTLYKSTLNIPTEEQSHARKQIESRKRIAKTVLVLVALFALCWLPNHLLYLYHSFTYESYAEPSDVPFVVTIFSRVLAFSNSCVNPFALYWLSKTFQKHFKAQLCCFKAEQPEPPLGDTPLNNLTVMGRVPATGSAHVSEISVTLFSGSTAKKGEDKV
Description: Agonistic activity at rat BRS3 expressed in HEK293AEO at 10 uM by aequorin bioluminescence assay. In kind it is functional.

Data set [5] deals with T4, Bombesin receptor subtype-3 (Mus musculus, UniProt O54798).
T4 sequence (O54798 whole entry): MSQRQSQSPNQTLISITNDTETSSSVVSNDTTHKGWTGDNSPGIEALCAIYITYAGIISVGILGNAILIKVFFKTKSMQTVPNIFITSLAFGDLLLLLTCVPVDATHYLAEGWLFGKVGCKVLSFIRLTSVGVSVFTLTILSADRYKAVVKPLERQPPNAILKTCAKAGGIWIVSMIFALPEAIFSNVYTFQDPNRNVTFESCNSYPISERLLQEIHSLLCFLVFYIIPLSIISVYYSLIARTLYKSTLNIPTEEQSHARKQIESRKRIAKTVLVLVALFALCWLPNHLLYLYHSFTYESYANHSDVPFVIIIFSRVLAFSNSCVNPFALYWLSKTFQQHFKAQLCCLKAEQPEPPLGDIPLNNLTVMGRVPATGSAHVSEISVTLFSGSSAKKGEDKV
As to the kind of experiment: Agonistic activity at mouse BRS3 expressed in HEK293AEO cells by aequorin bioluminescence assay. In kind it is functional, cell-based.

In data set [6] the target is T5, Bombesin receptor subtype-3 (Rattus norvegicus) (UniProt Q8K418).
T5 sequence (whole entry): T3 sequence (Q8K418 whole entry)
As to the kind of experiment: Agonistic activity at rat BRS3 expressed in HEK293AEO cells at by aequorin bioluminescence assay relative to dY peptide. It is filed as functional, cell-based.

The target of data set [7] is T6, Bombesin receptor subtype-3 (Mus musculus) (UniProt O54798).
T6 sequence (whole entry): T4 sequence (O54798 whole entry)
Description: Agonistic activity at mouse BRS3 expressed in HEK293AEO cells at 10 uM by aequorin bioluminescence assay relative to dY peptide. In kind it is functional, cell-based.

For the next data set, the target named is Neuromedin-B receptor (Homo sapiens, UniProt P28336). Description: Displacement of [125I]-[D-Tyr6,beta-Ala11,Phe13,Nle14]bombesin from human bombesin BB1 receptor expressed in NFAT-CHO cells after 2 hrs by liquid scintillation counting. In kind it is cell-based.
For data set [8], the target named is Gastrin-releasing peptide receptor (Homo sapiens, UniProt P30550). As to the kind of experiment: Displacement of [125I]-[D-Tyr6,beta-Ala11,Phe13,Nle14]bombesin from human bombesin BB2 receptor expressed in NFAT-CHO cells after 2 hrs by liquid scintillation counting. It is filed as cell-based.
Data set [9] is described as follows: Oral bioavailability in Sprague-Dawley rat at 4 mg/kg. In kind it is ADME, organism-based. The conditions noted are these: in vivo. The procedure, abridged:
(§1)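 Sprague-Dawley rats given compound as solution in EtOH/PEG400/water (10:40:50), 1 mg/kg iv and 4 mg/kg po; clearance, steady-state volume of distribution, half-life, oral bioavailability and dose-normalised AUC derived.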

Data set [10] can be described thus: Clearance in Sprague-Dawley rat at 1 mg/kg, iv and 4 mg/kg, po. It is filed as ADME, organism-based. To be noted: in vivo. The method in brief: as §1
A short description of data set [11]: Volume of distribution at steady state in Sprague-Dawley rat at 1 mg/kg, iv and 4 mg/kg, po. In kind it is ADME, organism-based. The conditions noted are these: in vivo, read-out: Vdss. The procedure, abridged: as §1
Data set [12] can be described thus: Half life in Sprague-Dawley rat at 1 mg/kg, iv and 4 mg/kg, po. In kind it is ADME, organism-based. The conditions noted are these: in vivo. The procedure, abridged:
as §1

Another data set has as its system Rattus norvegicus. Description: Reduction of food intake in rat at 25 ug, icv. In kind it is functional. Set-up: scale not given: the % may be the effect or the level left. The procedure, abridged: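 Rats dosed intracerebroventricularly with 25 µg; food intake compared with animals receiving vehicle (20% PG/water).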
Another data set deals with Mus musculus. Description: Effect on food intake in po dosed diet-induced obese mouse. In kind it is functional, organism-based.

Sequence of Gastrin-releasing peptide receptor (P30550 whole entry): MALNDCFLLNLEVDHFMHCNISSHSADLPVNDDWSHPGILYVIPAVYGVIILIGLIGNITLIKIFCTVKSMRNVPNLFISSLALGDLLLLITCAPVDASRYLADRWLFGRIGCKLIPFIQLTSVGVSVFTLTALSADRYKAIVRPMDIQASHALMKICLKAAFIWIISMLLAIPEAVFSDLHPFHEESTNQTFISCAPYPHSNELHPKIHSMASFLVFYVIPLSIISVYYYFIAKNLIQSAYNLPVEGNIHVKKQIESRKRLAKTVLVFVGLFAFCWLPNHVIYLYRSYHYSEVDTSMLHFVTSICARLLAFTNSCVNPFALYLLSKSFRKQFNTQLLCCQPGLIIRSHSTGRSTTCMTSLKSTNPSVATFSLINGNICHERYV
Sequence of Neuromedin-B receptor (P28336 whole entry): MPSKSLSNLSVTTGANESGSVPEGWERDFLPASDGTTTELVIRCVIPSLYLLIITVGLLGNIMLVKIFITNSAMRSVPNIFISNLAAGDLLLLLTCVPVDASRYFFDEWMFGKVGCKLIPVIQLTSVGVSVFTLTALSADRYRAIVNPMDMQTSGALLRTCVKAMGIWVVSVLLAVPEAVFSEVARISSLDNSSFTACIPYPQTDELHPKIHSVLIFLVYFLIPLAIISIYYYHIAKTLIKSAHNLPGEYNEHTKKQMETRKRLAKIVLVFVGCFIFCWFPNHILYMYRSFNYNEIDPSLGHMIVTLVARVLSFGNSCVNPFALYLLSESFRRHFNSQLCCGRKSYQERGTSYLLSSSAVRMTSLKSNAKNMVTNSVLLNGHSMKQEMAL

As for `CCCCc1cnc(C(CCCO)Cc2ccc(-c3ccccc3C(=O)O)cc2)[nH]1` (centres undefined), the IC50 was 3680 nM in data set [1], > 10000 nM at Neuromedin-B receptor and > 10000 nM in data set [8]. For the same molecule, the EC50 is 1900 nM in [2], 174 nM in data set [4] and 238 nM in data set [5]. The Activity in data set [3] was determined as 74%; in data set [6], 101%; in [7] it was 98%.

Consider `CCCCc1cnc(CCc2ccc(-c3ccccc3C(=O)O)cc2)[nH]1`, for which the EC50 in data set [2] was 2710 nM; in data set [5] it was 93 nM. In addition, the Activity in [3] was found to be 78%; in data set [7], 116%. Further, the bioavailability in data set [9] was 16%. Further, the clearance in [10] was 1.3 mL/min/kg. Further, in data set [11], the Vd stood at 0.1 L/kg. The half-life in [12] is 1.56 h.

Consider `CC(C)(C)Cc1cnc(CCc2ccc(-c3ccccc3C(=O)O)cc2)[nH]1`, for which the figures for the EC50 in data set [2] and in data set [5] were 106 nM and 6.3 nM, respectively. For the same molecule, the results for the Activity (in [3]; in data set [7]; with Rattus norvegicus) were 103%, 105% and 29%, respectively. This molecule also showed a bioavailability in [9] of 19%. In data set [10], this molecule had a clearance of 1.02 mL/min/kg. In addition, in [11], the Vd amounted to 0.128 L/kg. In addition, the half-life in data set [12] was 1.54 h. In addition, the result with Mus musculus was inactive.

On to `COc1ccc(Cc2cnc(CCc3ccc(-c4ccccc4C(=O)O)cc3)[nH]2)cc1`, for which the EC50 came out at 5360 nM in data set [2] and 513 nM in data set [5]. The Activity is 44% in data set [3] and 88% in data set [7].

In the case of `Cc1cccc(Cc2cnc(CCc3ccc(-c4ccccc4C(=O)O)cc3)[nH]2)c1`, the EC50 in [2] was found to be 4310 nM; in [5], 75 nM. The Activity turned out to be 87% in data set [3] and 89% in data set [7].

Regarding `CC(C)(C)CCc1cnc(CCc2ccc(-c3ccccc3C(=O)O)cc2)[nH]1`, the results for the EC50 in data set [2] and in [5] were 39 nM and 6.2 nM, respectively. Further, the Activity in [3] was 102%; in [7], 99%.
